Experimental findings from ChEMBL document CHEMBL1641579, “Synthesis and biological evaluation of 7-substituted-1-(3-bromophenylamino)isoquinoline-4-carbonitriles as inhibitors of myosin light chain kinase and epidermal growth factor receptor” (Bioorg Med Chem, 2011) are described below.

For test [1], the target named is RAC-beta serine/threonine-protein kinase (Homo sapiens) (UniProt P31751). As to the kind of experiment: Inhibition of PKBbeta assessed as residual activity at 10 uM. In outline: (§1)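 Panel screen by radioactive kinase assay at a single inhibitor concentration. Score is the percent activity remaining relative to DMSO controls (100%).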
Sequence of RAC-beta serine/threonine-protein kinase (Homo sapiens) (P31751 whole entry): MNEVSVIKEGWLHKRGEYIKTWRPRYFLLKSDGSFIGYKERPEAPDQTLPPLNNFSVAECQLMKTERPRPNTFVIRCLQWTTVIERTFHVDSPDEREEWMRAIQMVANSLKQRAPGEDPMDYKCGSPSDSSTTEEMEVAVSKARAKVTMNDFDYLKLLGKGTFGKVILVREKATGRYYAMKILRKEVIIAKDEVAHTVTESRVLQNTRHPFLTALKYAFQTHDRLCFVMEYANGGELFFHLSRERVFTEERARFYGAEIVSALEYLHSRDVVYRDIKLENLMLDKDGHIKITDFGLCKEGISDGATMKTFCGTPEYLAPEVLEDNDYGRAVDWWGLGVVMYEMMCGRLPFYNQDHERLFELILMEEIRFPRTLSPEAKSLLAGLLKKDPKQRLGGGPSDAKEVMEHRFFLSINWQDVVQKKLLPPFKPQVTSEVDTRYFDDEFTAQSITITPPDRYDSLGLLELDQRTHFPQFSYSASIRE
The target of test [2] is Dual specificity mitogen-activated protein kinase kinase 1 (Homo sapiens) (UniProt Q02750). Description: Inhibition of MKK1 assessed as residual activity at 10 uM. The method in brief:
(§2)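 Kinase panel screen run as a radioactive activity assay at single compound concentration. Score reported as percent activity remaining relative to DMSO controls (100%).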

In test [3] the target is Proto-oncogene tyrosine-protein kinase Src (Homo sapiens) (UniProt P12931). As to the kind of experiment: Inhibition of Src assessed as residual activity at 10 uM. In outline:
as §1

In test [4] the target is Serine/threonine-protein kinase PAK 5 (Homo sapiens) (UniProt Q9P286). As to the kind of experiment: Inhibition of PAK5 assessed as residual activity at 10 uM. In outline: as §1
For test [5], the target named is Insulin receptor-related protein (Homo sapiens) (UniProt P14616). Description: Inhibition of IRR assessed as residual activity at 10 uM. In outline: as §2
Sequence of Insulin receptor-related protein (Homo sapiens) (P14616 whole entry): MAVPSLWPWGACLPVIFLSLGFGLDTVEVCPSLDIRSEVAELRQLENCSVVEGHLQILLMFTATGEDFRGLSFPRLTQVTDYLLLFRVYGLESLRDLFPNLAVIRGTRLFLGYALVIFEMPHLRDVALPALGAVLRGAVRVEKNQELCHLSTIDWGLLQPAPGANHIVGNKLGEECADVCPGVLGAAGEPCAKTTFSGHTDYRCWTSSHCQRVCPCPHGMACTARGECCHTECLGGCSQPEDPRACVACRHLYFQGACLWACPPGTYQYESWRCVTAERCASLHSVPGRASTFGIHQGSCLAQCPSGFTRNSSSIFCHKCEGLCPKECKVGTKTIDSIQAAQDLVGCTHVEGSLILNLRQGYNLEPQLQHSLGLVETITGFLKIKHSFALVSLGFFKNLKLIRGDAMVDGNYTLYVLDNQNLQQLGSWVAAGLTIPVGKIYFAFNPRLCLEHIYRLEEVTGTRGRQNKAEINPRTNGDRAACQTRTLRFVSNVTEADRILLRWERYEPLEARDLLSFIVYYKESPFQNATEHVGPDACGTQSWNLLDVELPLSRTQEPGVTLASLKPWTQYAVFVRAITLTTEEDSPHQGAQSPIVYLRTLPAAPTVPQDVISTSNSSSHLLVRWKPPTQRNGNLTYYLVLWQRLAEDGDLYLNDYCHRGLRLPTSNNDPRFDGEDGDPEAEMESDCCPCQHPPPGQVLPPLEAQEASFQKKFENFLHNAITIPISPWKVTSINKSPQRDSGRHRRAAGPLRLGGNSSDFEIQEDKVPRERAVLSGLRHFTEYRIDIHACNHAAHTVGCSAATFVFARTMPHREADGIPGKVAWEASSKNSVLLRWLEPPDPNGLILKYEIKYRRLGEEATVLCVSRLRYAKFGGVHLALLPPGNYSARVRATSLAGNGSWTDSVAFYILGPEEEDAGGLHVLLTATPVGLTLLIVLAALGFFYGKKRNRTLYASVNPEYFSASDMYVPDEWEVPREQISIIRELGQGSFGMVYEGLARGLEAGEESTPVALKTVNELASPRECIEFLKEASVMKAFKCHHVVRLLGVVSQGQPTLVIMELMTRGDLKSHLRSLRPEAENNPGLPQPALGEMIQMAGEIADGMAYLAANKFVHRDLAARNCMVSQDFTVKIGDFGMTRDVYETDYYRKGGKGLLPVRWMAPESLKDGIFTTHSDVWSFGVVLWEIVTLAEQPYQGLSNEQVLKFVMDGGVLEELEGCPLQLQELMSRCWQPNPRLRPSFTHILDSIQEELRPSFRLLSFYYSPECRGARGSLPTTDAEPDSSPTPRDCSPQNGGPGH
The target of test [6] is T1, Serine/threonine-protein kinase BRSK2 (Homo sapiens) (UniProt Q8IWQ3).
T1 sequence (whole entry): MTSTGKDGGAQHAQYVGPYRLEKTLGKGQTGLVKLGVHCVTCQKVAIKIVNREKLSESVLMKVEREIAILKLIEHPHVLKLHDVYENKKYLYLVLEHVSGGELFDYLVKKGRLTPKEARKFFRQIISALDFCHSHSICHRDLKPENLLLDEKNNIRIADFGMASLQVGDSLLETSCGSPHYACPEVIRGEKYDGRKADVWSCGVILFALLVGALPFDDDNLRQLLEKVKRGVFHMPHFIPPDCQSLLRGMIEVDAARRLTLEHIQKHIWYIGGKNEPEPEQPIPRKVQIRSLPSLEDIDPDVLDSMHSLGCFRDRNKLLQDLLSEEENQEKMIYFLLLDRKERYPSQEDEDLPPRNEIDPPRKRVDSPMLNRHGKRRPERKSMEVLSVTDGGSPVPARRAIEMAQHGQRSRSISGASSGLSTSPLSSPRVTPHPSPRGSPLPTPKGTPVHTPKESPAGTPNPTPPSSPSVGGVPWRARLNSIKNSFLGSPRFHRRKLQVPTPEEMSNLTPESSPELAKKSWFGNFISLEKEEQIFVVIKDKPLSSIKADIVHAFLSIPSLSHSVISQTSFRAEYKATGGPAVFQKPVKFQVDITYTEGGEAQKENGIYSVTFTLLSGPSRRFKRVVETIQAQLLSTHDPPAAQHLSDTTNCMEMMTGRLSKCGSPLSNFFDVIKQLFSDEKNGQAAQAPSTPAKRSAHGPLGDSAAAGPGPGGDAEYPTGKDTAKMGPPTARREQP
As to the kind of experiment: Inhibition of BRSK2 assessed as residual activity at 10 uM. The method in brief:
as §2

Test [7] addresses Ribosomal protein S6 kinase beta-1 (Homo sapiens) (UniProt P23443). As to the kind of experiment: Inhibition of S6K1 assessed as residual activity at 10 uM. In outline:
as §1

Test [8] addresses T2, Dual specificity tyrosine-phosphorylation-regulated kinase 3 (Homo sapiens) (UniProt O43781).
T2 sequence (whole entry): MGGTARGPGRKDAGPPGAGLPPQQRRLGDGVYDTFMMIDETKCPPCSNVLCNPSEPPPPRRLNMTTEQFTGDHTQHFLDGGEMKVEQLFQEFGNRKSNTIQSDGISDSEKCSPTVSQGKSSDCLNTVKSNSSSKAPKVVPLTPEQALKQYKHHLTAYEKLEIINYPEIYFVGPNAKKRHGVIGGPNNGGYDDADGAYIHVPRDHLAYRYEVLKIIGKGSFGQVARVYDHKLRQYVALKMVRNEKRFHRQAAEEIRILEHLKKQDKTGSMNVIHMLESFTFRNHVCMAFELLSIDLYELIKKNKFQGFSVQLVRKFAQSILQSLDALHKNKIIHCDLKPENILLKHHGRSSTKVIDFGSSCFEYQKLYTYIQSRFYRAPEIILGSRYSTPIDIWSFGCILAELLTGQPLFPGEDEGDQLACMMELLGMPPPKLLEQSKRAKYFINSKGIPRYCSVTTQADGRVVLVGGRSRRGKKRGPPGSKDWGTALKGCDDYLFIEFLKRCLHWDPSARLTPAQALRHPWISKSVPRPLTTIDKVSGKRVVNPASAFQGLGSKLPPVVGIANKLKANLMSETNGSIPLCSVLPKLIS
As to the kind of experiment: Inhibition of DYRK3 assessed as residual activity at 10 uM. In outline:
as §2

The target in test [9] is Mitogen-activated protein kinase 3 (Homo sapiens) (UniProt P27361). As to the kind of experiment: Inhibition of ERK1 assessed as residual activity at 10 uM. The method in brief: as §2
Sequence of Mitogen-activated protein kinase 3 (Homo sapiens) (P27361 whole entry): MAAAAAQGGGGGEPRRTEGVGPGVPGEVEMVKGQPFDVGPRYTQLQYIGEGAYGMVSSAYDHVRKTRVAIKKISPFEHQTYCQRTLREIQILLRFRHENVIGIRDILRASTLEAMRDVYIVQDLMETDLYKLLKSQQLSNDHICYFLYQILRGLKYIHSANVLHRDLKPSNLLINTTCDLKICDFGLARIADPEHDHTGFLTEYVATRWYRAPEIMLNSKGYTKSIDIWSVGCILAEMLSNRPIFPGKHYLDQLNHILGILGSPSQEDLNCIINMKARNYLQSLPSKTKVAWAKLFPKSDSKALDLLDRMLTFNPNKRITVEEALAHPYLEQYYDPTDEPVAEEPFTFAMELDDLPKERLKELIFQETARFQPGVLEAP
The target in test [10] is T3, Mitogen-activated protein kinase kinase kinase kinase 2 (Homo sapiens) (UniProt Q12851).
T3 sequence (whole entry): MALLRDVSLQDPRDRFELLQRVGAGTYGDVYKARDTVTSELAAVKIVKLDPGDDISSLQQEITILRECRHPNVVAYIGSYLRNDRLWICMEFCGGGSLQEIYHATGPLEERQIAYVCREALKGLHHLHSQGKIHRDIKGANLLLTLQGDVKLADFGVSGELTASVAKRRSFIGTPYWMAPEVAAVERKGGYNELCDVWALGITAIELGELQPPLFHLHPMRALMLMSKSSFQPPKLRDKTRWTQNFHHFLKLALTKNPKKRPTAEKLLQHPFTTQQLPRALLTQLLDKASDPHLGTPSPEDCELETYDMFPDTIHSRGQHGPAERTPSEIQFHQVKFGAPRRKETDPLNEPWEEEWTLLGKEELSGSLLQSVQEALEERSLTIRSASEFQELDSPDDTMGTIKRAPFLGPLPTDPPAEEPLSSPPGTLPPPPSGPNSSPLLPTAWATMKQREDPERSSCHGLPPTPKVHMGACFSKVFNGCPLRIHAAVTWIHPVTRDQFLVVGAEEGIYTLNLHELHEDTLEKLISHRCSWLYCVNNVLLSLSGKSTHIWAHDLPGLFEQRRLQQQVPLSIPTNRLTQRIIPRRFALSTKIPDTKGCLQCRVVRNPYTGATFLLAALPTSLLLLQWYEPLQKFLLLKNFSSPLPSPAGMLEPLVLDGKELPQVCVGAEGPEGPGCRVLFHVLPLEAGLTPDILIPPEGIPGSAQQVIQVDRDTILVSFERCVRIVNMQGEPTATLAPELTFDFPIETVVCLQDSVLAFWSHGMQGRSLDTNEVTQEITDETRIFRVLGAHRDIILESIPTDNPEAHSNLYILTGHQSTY
As to the kind of experiment: Inhibition of GCK assessed as residual activity at 10 uM. The method in brief: as §2

For test [11], the target named is Serine/threonine-protein kinase Chk2 (Homo sapiens) (UniProt O96017). Description: Inhibition of CHK2 assessed as residual activity at 10 uM. The method in brief:
as §2

Test [12] has as its target Mitogen-activated protein kinase 14 (Homo sapiens) (UniProt Q16539). As to the kind of experiment: Inhibition of p38alpha assessed as residual activity at 10 uM. The method in brief:
as §1

Test [13] deals with Fibroblast growth factor receptor 1 (Homo sapiens) (UniProt P11362). As to the kind of experiment: Inhibition of FGFR1 assessed as residual activity at 10 uM. In outline: as §2
Sequence of Fibroblast growth factor receptor 1 (Homo sapiens) (P11362 22-822 limits assumed): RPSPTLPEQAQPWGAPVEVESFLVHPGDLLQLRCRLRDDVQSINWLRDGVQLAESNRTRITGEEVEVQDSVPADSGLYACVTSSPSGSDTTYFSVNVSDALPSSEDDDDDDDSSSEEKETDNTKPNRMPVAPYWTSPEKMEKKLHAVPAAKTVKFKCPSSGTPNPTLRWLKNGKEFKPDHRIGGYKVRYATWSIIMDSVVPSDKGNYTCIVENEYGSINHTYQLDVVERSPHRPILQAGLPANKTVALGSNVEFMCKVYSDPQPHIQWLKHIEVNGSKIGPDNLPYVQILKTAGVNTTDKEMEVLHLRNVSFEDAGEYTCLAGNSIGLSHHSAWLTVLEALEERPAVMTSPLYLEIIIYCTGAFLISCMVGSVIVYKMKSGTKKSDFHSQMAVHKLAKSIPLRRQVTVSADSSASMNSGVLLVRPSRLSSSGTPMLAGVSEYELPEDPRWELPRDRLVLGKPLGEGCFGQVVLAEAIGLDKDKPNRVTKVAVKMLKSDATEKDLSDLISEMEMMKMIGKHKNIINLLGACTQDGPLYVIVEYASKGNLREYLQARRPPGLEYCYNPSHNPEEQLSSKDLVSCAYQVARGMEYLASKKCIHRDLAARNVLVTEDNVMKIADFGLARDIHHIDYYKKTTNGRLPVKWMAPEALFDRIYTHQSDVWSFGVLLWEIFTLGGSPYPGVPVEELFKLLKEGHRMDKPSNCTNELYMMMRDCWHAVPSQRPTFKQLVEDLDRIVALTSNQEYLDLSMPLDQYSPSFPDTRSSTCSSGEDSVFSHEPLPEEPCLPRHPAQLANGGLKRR

Each structure is given as a SMILES string.

Sequence of Ribosomal protein S6 kinase beta-1 (Homo sapiens) (P23443 whole entry, looked up): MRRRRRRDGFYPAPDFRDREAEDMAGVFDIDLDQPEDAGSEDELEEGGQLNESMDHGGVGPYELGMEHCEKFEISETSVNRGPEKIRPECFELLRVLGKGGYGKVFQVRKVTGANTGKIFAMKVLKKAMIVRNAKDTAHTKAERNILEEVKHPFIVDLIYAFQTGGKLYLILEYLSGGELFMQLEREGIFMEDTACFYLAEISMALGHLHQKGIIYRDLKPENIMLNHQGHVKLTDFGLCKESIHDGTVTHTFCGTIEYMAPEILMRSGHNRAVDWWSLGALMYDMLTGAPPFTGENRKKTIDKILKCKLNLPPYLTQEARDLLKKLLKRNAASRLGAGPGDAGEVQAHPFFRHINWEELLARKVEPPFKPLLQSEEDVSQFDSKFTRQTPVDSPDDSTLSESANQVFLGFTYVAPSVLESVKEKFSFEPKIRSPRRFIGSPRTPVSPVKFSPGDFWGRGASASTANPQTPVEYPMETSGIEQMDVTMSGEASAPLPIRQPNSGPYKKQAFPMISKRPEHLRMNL
Sequence of Serine/threonine-protein kinase Chk2 (Homo sapiens) (O96017 whole entry): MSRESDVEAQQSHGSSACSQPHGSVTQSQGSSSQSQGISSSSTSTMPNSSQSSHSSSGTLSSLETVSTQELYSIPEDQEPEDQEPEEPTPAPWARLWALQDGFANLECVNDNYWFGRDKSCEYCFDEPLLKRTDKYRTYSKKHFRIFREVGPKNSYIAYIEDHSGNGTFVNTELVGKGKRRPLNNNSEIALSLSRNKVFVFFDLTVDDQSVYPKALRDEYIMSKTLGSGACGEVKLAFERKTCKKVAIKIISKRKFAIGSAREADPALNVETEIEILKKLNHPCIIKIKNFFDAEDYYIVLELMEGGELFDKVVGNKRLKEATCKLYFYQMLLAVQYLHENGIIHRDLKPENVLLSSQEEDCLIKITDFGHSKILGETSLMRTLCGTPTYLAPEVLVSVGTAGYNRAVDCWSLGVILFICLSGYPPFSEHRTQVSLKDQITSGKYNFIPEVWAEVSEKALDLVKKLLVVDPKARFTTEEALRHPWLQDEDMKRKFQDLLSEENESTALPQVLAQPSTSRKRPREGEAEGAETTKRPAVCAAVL
Sequence of Dual specificity mitogen-activated protein kinase kinase 1 (Homo sapiens) (Q02750 whole entry): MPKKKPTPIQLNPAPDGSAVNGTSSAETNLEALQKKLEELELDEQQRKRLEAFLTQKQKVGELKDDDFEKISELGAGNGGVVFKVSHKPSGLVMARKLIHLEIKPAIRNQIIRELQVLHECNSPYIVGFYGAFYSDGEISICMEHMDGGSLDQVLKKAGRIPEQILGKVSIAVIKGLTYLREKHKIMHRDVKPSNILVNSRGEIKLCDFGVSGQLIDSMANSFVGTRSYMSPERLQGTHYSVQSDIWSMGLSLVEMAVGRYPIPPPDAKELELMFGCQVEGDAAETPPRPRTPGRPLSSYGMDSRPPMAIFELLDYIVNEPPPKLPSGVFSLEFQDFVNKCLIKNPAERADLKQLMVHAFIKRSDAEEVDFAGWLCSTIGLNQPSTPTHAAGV
Sequence of Proto-oncogene tyrosine-protein kinase Src (Homo sapiens) (P12931 2-536 limits assumed): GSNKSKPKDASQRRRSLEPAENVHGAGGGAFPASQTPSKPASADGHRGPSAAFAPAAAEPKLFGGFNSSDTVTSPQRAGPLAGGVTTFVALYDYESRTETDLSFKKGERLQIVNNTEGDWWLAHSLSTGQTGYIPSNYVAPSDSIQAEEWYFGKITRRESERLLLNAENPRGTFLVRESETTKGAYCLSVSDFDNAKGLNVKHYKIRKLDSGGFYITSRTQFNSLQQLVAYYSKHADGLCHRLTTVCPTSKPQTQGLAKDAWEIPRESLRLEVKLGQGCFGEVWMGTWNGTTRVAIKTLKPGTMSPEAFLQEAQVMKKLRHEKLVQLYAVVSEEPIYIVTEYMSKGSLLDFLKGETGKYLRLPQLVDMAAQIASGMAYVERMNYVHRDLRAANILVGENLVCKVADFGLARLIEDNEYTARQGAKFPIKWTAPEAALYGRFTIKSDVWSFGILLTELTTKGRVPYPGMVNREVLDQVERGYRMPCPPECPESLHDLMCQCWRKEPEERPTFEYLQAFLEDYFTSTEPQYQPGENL

As to `CN1CCN(CCC(=O)Nc2ccc3c(C#N)cnc(Nc4cccc(Br)c4)c3c2)CC1`, the Activity came to 87% in test [1]; 79% in [2]; 49% in test [3]; 85% in [4]; 86% in test [5]; 100% in test [6]. The Activity came out at 82% in test [7]; 81% in test [8]; 85% in test [9]; 84% in [10]; 53% in [11]; 58% in test [12]. Further, in test [13], the Activity came out at 100%.

In the case of `CN(C)CCCC(=O)Nc1ccc2c(C#N)cnc(Nc3cccc(Br)c3)c2c1`, the Activity in test [1] was 85%; in [2], 100%; in test [3], 60%; in [4], 89%; in test [5], 98%; in test [6], 75%. Also, the Activity in test [7] was determined as 84%; in test [8], 73%; in test [9] it was 93%; in [10] it was 80%; in [11], 56%; in test [12], 71%. In addition, the Activity in [13] came out at 99%.

Turning to `CN(C)C/C=C/C(=O)Nc1ccc2c(C#N)cnc(Nc3cccc(Br)c3)c2c1`, the Activity in [1] turned out to be 37%; in test [2] it was 47%; in test [3] it was 61%; in [4], 86%; in test [5], 73%; in [6] it was 75%. Further, the Activity in test [7] came to 71%; in [8], 75%; in test [9], 83%; in [10] it was 84%; in [11] it was 51%; in test [12] it was 81%. Besides, in test [13], the Activity was 51%.
